Laboratory results as given in ChEMBL document CHEMBL5226322, “Harnessing the Role of HDAC6 in Idiopathic Pulmonary Fibrosis: Design, Synthesis, Structural Analysis, and Biological Evaluation of Potent Inhibitors” (J Med Chem, 2021).

Tests used:
NIH3T3 [1] = assay: Cytotoxicity in mouse NIH3T3 cells assessed as reduction in cell viability at 15 uM incubated for 24 hrs by neutral red uptake method based UV/visible spectrophotometer analysis; assay type: toxicity; conditions: nih3t3, 24 h
Summary of the method: (§1)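 NIH3T3 mouse fibroblasts grown in DMEM with 10% FCS, L-glutamine/pen-strep and non-essential amino acids (37 °C, 5% CO2). Exposed 24 h to compound diluted from a DMSO stock into medium. Viability measured by Neutral Red uptake: 3 h in NR medium, then acetic acid/ethanol desorb, absorbance at 540 nm. Student's t-test, p<0.05.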

NIH3T3 [2] = assay: Cytotoxicity in mouse NIH3T3 cells assessed as reduction in cell viability at 25 uM incubated for 24 hrs by neutral red uptake method based UV/visible spectrophotometer analysis; assay type: toxicity; conditions: nih3t3, 24 h; summary of the method: as §1
Heart [3] = assay: Cardiotoxicity in Langendorff-perfused Sprague-Dawley rat heart assessed as effect on RR time at 10 uM by ECG analysis (reference value: 257.2 +/-8.1 milliseconds); assay type: toxicity, tissue-based
Heart [4] = assay: Cardiotoxicity in Langendorff-perfused Sprague-Dawley rat heart assessed as effect on PQ interval time at 0.1 uM by ECG analysis (reference value: 43.6 +/-2.5 milliseconds); assay type: toxicity, tissue-based
Heart [5] = assay: Cardiotoxicity in Langendorff-perfused Sprague-Dawley rat heart assessed as effect on QRS interval time at 0.01 uM by ECG analysis (reference value: 15.2 +/-0.2 milliseconds); assay type: toxicity, tissue-based
Heart [6] = assay: Cardiotoxicity in Langendorff-perfused Sprague-Dawley rat heart assessed as effect on QRS interval time at 0.1 uM by ECG analysis (reference value: 15.2 +/-0.2 milliseconds); assay type: toxicity, tissue-based
Heart [7] = assay: Cardiotoxicity in Langendorff-perfused Sprague-Dawley rat heart assessed as effect on QRS interval time at 10 uM by ECG analysis (reference value: 15.2 +/-0.2 milliseconds); assay type: toxicity, tissue-based
Heart [8] = assay: Cardiotoxicity in Langendorff-perfused Sprague-Dawley rat heart assessed as effect on QT interval time at 10 uM by ECG analysis (reference value: 76.2 +/-2.9 milliseconds); assay type: toxicity, tissue-based
Heart [9] = assay: Cardiotoxicity in Langendorff-perfused Sprague-Dawley rat heart assessed as effect on QTc interval time at 0.01 uM by ECG analysis (reference value: 150.5 +/-5.5 milliseconds); assay type: toxicity, tissue-based
Heart [10] = assay: Cardiotoxicity in Langendorff-perfused Sprague-Dawley rat heart assessed as effect on QTc interval time at 1 uM by ECG analysis (reference value: 150.5 +/-5.5 milliseconds); assay type: toxicity, tissue-based
Heart [11] = assay: Cardiotoxicity in Langendorff-perfused Sprague-Dawley rat heart assessed as effect on QTc interval time at 10 uM by ECG analysis (reference value: 150.5 +/-5.5 milliseconds); assay type: toxicity, tissue-based
[12] = Cytotoxicity in mouse NIH3T3 cells assessed as reduction in cell viability by measuring toxic concentration incubated for 24 hrs by neutral red uptake method based UV/visible spectrophotometer analysis; assay type: toxicity; conditions: read-out: TC50
Summary of the method: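 NIH3T3 mouse fibroblasts grown in DMEM with 10% FCS, L-glutamine/penicillin/streptomycin and non-essential amino acids, 37 °C, 5% CO2. DMSO stocks diluted in complete medium, applied to monolayers for 24 h at several concentrations. Viability by Neutral Red uptake: 3 h dye loading, desorb in acetic acid/ethanol, absorbance at 540 nm. Student's t-test, p < 0.05.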

SMILES: CC1(C)c2ccccc2N(Cc2ccc(C(=O)NO)cc2)C1c1cccnc1 (racemic)
- Activity (NIH3T3 [1]): 94%
- Activity (NIH3T3 [2]): 87%
- Time (Heart [3]): 294.1 ms
- Time (Heart [4]): 44.6 ms
- Time (Heart [5]): 15.6 ms
- Time (Heart [6]): 15.4 ms
- Time (Heart [7]): 18 ms
- Time (Heart [8]): 78.3 ms
- Time (Heart [9]): 154.6 ms
- Time (Heart [10]): 150.8 ms
- Time (Heart [11]): 145.3 ms
- CC50 at 24 h [12]: 75 µM
